Values after ≈ are worked out from the molar mass of the structure shown.
What was measured:
[1] = Antifungal activity against Malassezia pachydermatis at 1000 ug/disc after 48 hrs by disc diffusion assay; assay type: functional
Method in brief: (§1)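 Fungal disc diffusion with inoculum from SDA spores (filamentous) or SDB culture (yeast). Test cultures were swabbed on agar, and discs at 1000 µg/disc were left 30 min at room temperature, with a solvent negative control. Plates were incubated 48 h at 27 °C. Zone of inhibition was measured in mm, and the experiment was repeated twice.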

Candida albicans [2] = assay: Antifungal activity against Candida albicans MTCC 227 at 1000 ug/disc after 48 hrs by disc diffusion assay; assay type: functional; settings: MTCC 227, 48 h, read-out: IZ; method in brief: as §1
Botrytis cinerea [3] = assay: Antifungal activity against Botrytis cinerea at 1000 ug/disc after 48 hrs by disc diffusion assay; assay type: functional; settings: read-out: IZ; method in brief: as §1
Staphylococcus aureus [4] = assay: Antibacterial activity against Staphylococcus aureus MTCC 96 after 24 hrs by twofold serial dilution method; assay type: functional; settings: MTCC 96, 24 h
Method in brief: (§2)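 Bacteria grown in Mueller Hinton broth for 24 h at 37 °C and diluted to about 10^4 CFU/ml. Compound in 2% DMSO was serially diluted two-fold (1000 to 15.62 µg/ml) in medium in 96-well plates and inoculated. Plates were incubated 24 h at 37 °C. 5 µl of broth was spotted onto MHA, and MIC was taken as the lowest concentration with no visible growth on agar.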

Staphylococcus aureus [5] = assay: Antibacterial activity against methicillin-resistant Staphylococcus aureus after 24 hrs by twofold serial dilution method; assay type: functional
Method in brief: (§3)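 Broth microdilution in MHB following the standard bacterial reference method. Compound was dissolved in DMSO (2%) and serially diluted two-fold from 1000 to 15.62 µg/ml in 96-well plates, with an inoculum of about 10^4 CFU/ml. Streptomycin and ciprofloxacin were positive controls. After 24 h at 37 °C, 5 µl of broth was subcultured on MHA. MIC was the lowest concentration without visible growth on agar.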

Micrococcus luteus [6] = assay: Antibacterial activity against Micrococcus luteus after 24 hrs by twofold serial dilution method; assay type: functional; method in brief: as §2
Klebsiella aerogenes [7] = assay: Antibacterial activity against Enterobacter aerogenes MTCC 111 after 24 hrs by twofold serial dilution method; assay type: functional; settings: MTCC 111, 24 h; method in brief: as §2
Proteus vulgaris [8] = assay: Antibacterial activity against Proteus vulgaris MTCC 1771 after 24 hrs by twofold serial dilution method; assay type: functional; settings: MTCC 1771, 24 h; method in brief: as §2
Klebsiella pneumoniae [9] = assay: Antibacterial activity against Klebsiella pneumoniae MTCC 109 after 24 hrs by twofold serial dilution method; assay type: functional; settings: MTCC 109, 24 h; method in brief: as §2
Salmonella typhimurium [10] = assay: Antibacterial activity against Salmonella Typhimurium MTCC 1251 after 24 hrs by two-fold serial dilution method; assay type: functional, Salmonella enterica subsp. enterica serovar Typhimurium; settings: Salmonella enterica, MTCC 1251, 24 h; method in brief: as §2
[11] = system: Salmonella enterica subsp. enterica serovar Paratyphi B; assay: Antibacterial activity against Salmonella paratyphi B after 24 hrs by twofold serial dilution method; assay type: functional; method in brief: as §3
[12] = Antifungal activity against Malassezia pachydermatis after 48 to 72 hrs by twofold serial dilution method; assay type: functional
Method in brief: (§4)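 Broth two-fold serial dilution, 1000 to 15.62 µg/ml, with compound dissolved in 2% DMSO, in 96-well plates. Filamentous fungal spores came from 10-day SDA slants at 28 °C, and yeast from SDB grown 48 h at 28 °C. Incubation was 48-72 h at 28 °C. MIC was the lowest concentration with no visible fungal growth.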

Candida albicans [13] = assay: Antifungal activity against Candida albicans MTCC 227 after 48 to 72 hrs by twofold serial dilution method; assay type: functional; method in brief: as §4
Botrytis cinerea [14] = assay: Antifungal activity against Botrytis cinerea after 48 to 72 hrs by twofold serial dilution method; assay type: functional; method in brief: as §4
Staphylococcus aureus [15] = assay: Antibacterial activity against Staphylococcus aureus MTCC 96 at 1000 ug/disc after 24 hrs by disc diffusion assay; assay type: functional; settings: MTCC 96, 24 h, read-out: IZ
Method in brief: (§5)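 Disc diffusion on Mueller Hinton agar. Cultures (about 10^4 CFU/ml) were swabbed on and dried 10 min. Discs loaded at 1000 µg/disc were left 30 min at room temperature for diffusion, with a solvent negative control. Plates were incubated 24 h at 37 °C. Inhibition zones were measured in mm, and the experiment was done twice.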

Staphylococcus aureus [16] = assay: Antibacterial activity against methicillin-resistant Staphylococcus aureus at 1000 ug/disc after 24 hrs by disc diffusion assay; assay type: functional; settings: read-out: IZ
Method in brief: (§6)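 Disc diffusion on Mueller Hinton agar. Bacteria were grown 24 h at 37 °C in MHB and diluted to about 10^4 CFU/ml, swabbed onto plates and dried 10 min. Discs were loaded at 1000 μg/disc and held 30 min at room temperature for diffusion. Solvent served as negative control. After 24 h at 37 °C, inhibition zones were read in mm; run twice.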

Micrococcus luteus [17] = assay: Antibacterial activity against Micrococcus luteus at 1000 ug/disc after 24 hrs by disc diffusion assay; assay type: functional; settings: read-out: IZ; method in brief: as §5
Klebsiella aerogenes [18] = assay: Antibacterial activity against Enterobacter aerogenes MTCC 111 at 1000 ug/disc after 24 hrs by disc diffusion assay; assay type: functional; settings: MTCC 111, 24 h, read-out: IZ; method in brief: as §5
Proteus vulgaris [19] = assay: Antibacterial activity against Proteus vulgaris MTCC 1771 at 1000 ug/disc after 24 hrs by disc diffusion assay; assay type: functional; settings: MTCC 1771, 24 h, read-out: IZ; method in brief: as §5
Klebsiella pneumoniae [20] = assay: Antibacterial activity against Klebsiella pneumoniae MTCC 109 at 1000 ug/disc after 24 hrs by disc diffusion assay; assay type: functional; settings: MTCC 109, 24 h, read-out: IZ; method in brief: as §5
Salmonella typhimurium [21] = assay: Antibacterial activity against Salmonella Typhimurium MTCC 1251 at 1000 ug/disc after 24 hrs by disc diffusion assay; assay type: functional, Salmonella enterica subsp. enterica serovar Typhimurium; settings: Salmonella enterica, MTCC 1251, 24 h; read-out: IZ; method in brief: as §5
[22] = system: Salmonella enterica subsp. enterica serovar Paratyphi B; assay: Antibacterial activity against Salmonella paratyphi B at 1000 ug/disc after 24 hrs by disc diffusion assay; assay type: functional; settings: read-out: IZ; method in brief: as §6

Row | Compound | inhibition zone (IZ) [1] [mm] | zone of inhibition at 1000 µg/disc (Candida albicans [2]) [mm] | zone of inhibition at 1000 µg/disc (Botrytis cinerea [3]) [mm] | MIC (Staphylococcus aureus [4]) [µg/mL] | MIC (Staphylococcus aureus [5]) [µg/mL] | MIC (Micrococcus luteus [6]) [µg/mL] | MIC (Klebsiella aerogenes [7]) [µg/mL] | MIC (Proteus vulgaris [8]) [µg/mL] | MIC (Klebsiella pneumoniae [9]) [µg/mL] | MIC (Salmonella typhimurium [10]) [µg/mL] | MIC [11] [µg/mL] | MIC [12] [µg/mL] | MIC (Candida albicans [13]) [µg/mL] | MIC (Botrytis cinerea [14]) [µg/mL] | zone of inhibition at 1000 µg/disc (Staphylococcus aureus [15]) [mm] | zone of inhibition at 1000 µg/disc (Staphylococcus aureus [16]) [mm] | zone of inhibition at 1000 µg/disc (Micrococcus luteus [17]) [mm] | zone of inhibition at 1000 µg/disc (Klebsiella aerogenes [18]) [mm] | zone of inhibition at 1000 µg/disc (Proteus vulgaris [19]) [mm] | zone of inhibition at 1000 µg/disc (Klebsiella pneumoniae [20]) [mm] | other results
1 | CN1CC2=C(C(=O)c3ccccc3C2=O)C12C(=O)Nc1ccc(I)cc12 (stereo not drawn) | 14 | 11 | 12 | 62.5 (≈ 137 µM) | 500 (≈ 1100 µM) | 15.6 (≈ 34.2 µM) | 250 (≈ 548 µM) | 500 (≈ 1100 µM) | 250 (≈ 548 µM) | 125 (≈ 274 µM) | 500 (≈ 1100 µM) | 125 (≈ 274 µM) | 250 (≈ 548 µM) | 250 (≈ 548 µM) | 16 | 8 | 15 | 12 | 10 | 11 | zone of inhibition at 1000 µg/disc (Salmonella typhimurium [21]): 14 mm; zone of inhibition at 1000 µg/disc [22]: 7 mm
2 | CCCCCCN1C(=O)C2(C3=C(CN2C)C(=O)c2ccccc2C3=O)c2ccccc21 (stereo not drawn) | 12 | 14 | 10 | 250 (≈ 603 µM) | 500 (≈ 1210 µM) | 250 (≈ 603 µM) | 250 (≈ 603 µM) | 500 (≈ 1210 µM) | 500 (≈ 1210 µM) | 62.5 (≈ 151 µM) | 500 (≈ 1210 µM) | 250 (≈ 603 µM) | 125 (≈ 302 µM) | 500 (≈ 1210 µM) | 12 | 10 | 10 | 13 | 10 | 10 | zone of inhibition at 1000 µg/disc (Salmonella typhimurium [21]): 16 mm; zone of inhibition at 1000 µg/disc [22]: 8 mm
3 | CN1CC2=C(C(=O)c3ccccc3C2=O)C12C(=O)Nc1ccccc12 (stereo not drawn) | 11 | 10 | 10 | 62.5 (≈ 189 µM) | 250 (≈ 757 µM) | 125 (≈ 378 µM) | 250 (≈ 757 µM) | 250 (≈ 757 µM) | 125 (≈ 378 µM) | 125 (≈ 378 µM) | 250 (≈ 757 µM) | 250 (≈ 757 µM) | 125 (≈ 378 µM) | 125 (≈ 378 µM) | 15 | 10 | 13 | 10 | 11 | 13 | zone of inhibition at 1000 µg/disc (Salmonella typhimurium [21]): 12 mm; zone of inhibition at 1000 µg/disc [22]: 10 mm
4 | CCN1C(=O)C2(C3=C(CN2C)C(=O)c2ccccc2C3=O)c2ccccc21 (stereo not drawn) | 11 | 10 | 8 | 15.6 (≈ 43.6 µM) | 250 (≈ 698 µM) | 31.2 (≈ 87.2 µM) | 250 (≈ 698 µM) | 62.5 (≈ 174 µM) | 250 (≈ 698 µM) | 31.2 (≈ 87.2 µM) | 500 (≈ 1400 µM) | 250 (≈ 698 µM) | 500 (≈ 1400 µM) | 500 (≈ 1400 µM) | 22 | 13 | 18 | 12 | 15 | 12 | zone of inhibition at 1000 µg/disc (Salmonella typhimurium [21]): 19 mm; zone of inhibition at 1000 µg/disc [22]: 10 mm

From ChEMBL document CHEMBL1955865, “Synthesis of novel spirooxindole derivatives by one pot multicomponent reaction and their antimicrobial activity” (2012)
